What was measured:
[1] = Toxic concentration, in CEM cells estimated by the XTT assay; assay type: toxicity, cell-based; conditions: human, CCRF-CEM (CEM) cells; read-out: TC50 (the source's name)
[2] = Tested in vitro against HSV 2 from Wi-38 cells; assay type: organism-based; conditions: human alphaherpesvirus 2, WI-38 cells; read-out: TC50 (the source's name)
[3] = test system: Human immunodeficiency virus 1; assay: Tested in vitro against human immunodeficiency virus (HIV) infected CEM cells using XTT assay (HIV-HRF strain); NA = not active at 100 uM; assay type: functional, organism-based; conditions: ccrf-cem
Method in brief: (§1)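 Anti-HIV XTT assay in HIV-infected CEM cells, using the LAV-BRU or HIV-HRF strain as the line names. The value is the 50% inhibitory concentration. The top concentration tested was 100 μM, and inactivity there is scored NA.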

Human betaherpesvirus 5 [4] = assay: Tested in vitro against HCMV from WI-38 cells; NA= not active at 100 uM; assay type: functional, organism-based
Human alphaherpesvirus 2 [5] = assay: Tested in vitro against HSV 2 from WI-38 cells; NA= not active at 100 uM; assay type: functional, organism-based
[6] = Tested in vitro against HCMV from WI-38 cells; assay type: organism-based; conditions: human betaherpesvirus 5, WI-38 cells; read-out: TC50 (the source's name)
[7] = test system: Human immunodeficiency virus 1; assay: Tested in vitro against human immunodeficiency virus (HIV) infected CEM cells using XTT assay (LAV-BRU strain); NA = not active at 100 uM; assay type: functional, organism-based; conditions: ccrf-cem; method in brief: as §1
Human betaherpesvirus 5 [8] = assay: (§2) Tested in vitro against HCMV AD-169 strain in MRC-5 cells; assay type: functional, organism-based; conditions: Human betaherpesvirus 5, MRC5
Method in brief: (§3)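 Plaque reduction assay against HCMV strain AD-169 in MRC-5 cells, giving a 50% inhibitory concentration. The top concentration tested was 100 μM, and inactivity there is scored NA.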

[9] = as §2; assay type: ADME, organism-based, MRC5; conditions: human betaherpesvirus 5, MRC-5 cells; read-out: TC50 (the source's name)
[10] = (§4) Tested in vitro against HSV 2 G strain in vero cells; assay type: organism-based; conditions: human alphaherpesvirus 2, Vero cells; read-out: TC50 (the source's name)
Human alphaherpesvirus 2 [11] = assay: Tested in vitro against HSV 2 G strain in vero cells; NA= not active at 100 uM; assay type: functional, organism-based
Method in brief: (§5)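 Plaque reduction assay against HSV-2 strain G in Vero cells, giving a 50% inhibitory concentration. The top concentration tested was 100 μM, and inactivity there is scored NA.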

Human betaherpesvirus 5 [12] = assay: Tested in vitro against HCMV AD-169 strain in MRC-5 cells; NA= not active at 100 uM; assay type: functional, organism-based; conditions: mrc5; method in brief: as §3
Human betaherpesvirus 5 [13] = assay: Tested in vitro against HCMV from WI-38 cells; NA= not active at 100 uM as determined in WI-38 cells; assay type: functional, organism-based
[14] = Ratio between TC50 against human immunodeficiency virus infected CEM cells and IC50 against CEM cells; assay type: functional, CCRF-CEM
Method in brief: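 Selectivity index is TC50 divided by IC50. TC50 is the 50% toxic concentration from the XTT assay in CEM cells. IC50 is the 50% inhibitory concentration from the XTT assay in HIV-infected CEM cells.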

[15] = test system: Human immunodeficiency virus 1; assay: Tested in vitro against human immunodeficiency virus (HIV) infected CEM cells using XTT assay (HIV-HRF strain); assay type: functional, organism-based; conditions: Human immunodeficiency virus 1, CCRF-CEM; method in brief: as §1
CCRF-CEM = assay: Cell growth toxicity against CEM cells after treatment with compound for 72 hours; assay type: functional; conditions: Homo sapiens
Method in brief: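 Cytotoxicity in CEM cells: cells counted after 72 h drug exposure; the value is the concentration giving 50% cell growth toxicity.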

[16] = Tested in vitro against HSV 2 from WI-38 cells; assay type: organism-based; conditions: human alphaherpesvirus 2, WI-38 cells; read-out: TC50 (the source's name)
[17] = test system: Human immunodeficiency virus 1; assay: Tested in vitro against human immunodeficiency virus (HIV) infected CEM cells using XTT assay (LAV-BRU strain); assay type: functional, organism-based; conditions: Human immunodeficiency virus 1, CCRF-CEM; method in brief: as §1
Human alphaherpesvirus 2 [18] = assay: as §4; assay type: functional, organism-based; conditions: Human alphaherpesvirus 2, Vero; method in brief: as §5
Human alphaherpesvirus 2 [19] = assay: as §4; assay type: functional, organism-based, herpes simplex virus; conditions: Human alphaherpesvirus 2, Vero; method in brief: as §5

Structure (SMILES) | CC50 [1] [µM] | IC50 (Human betaherpesvirus 5 [8]) [µM] | CC50 [9] [µM] | CC50 [10] [µM] | IC50 (Human alphaherpesvirus 2 [11]) | Selectivity index [14] | CC50 (CCRF-CEM) [µM] | IC50 [17] [µM] | also measured
Nc1nc(O)c2ncn(C[C@H](OCP(=O)(O)O)C3CC3)c2n1 | > 1000 | – | – | – | – | – | – | – | CC50 [2]: > 300 µM; IC50 [3]: Not Active; IC50 (Human betaherpesvirus 5 [4]): Not Active; IC50 (Human alphaherpesvirus 2 [5]): Not Active; CC50 [6]: > 300 µM
Nc1nc(O)c2ncn(C[C@H](CCO)OCP(=O)(O)O)c2n1 | > 500 | 162 | > 300 | 300 | Not Active | – | – | – | IC50 [7]: Not Active
[N-]=[N+]=NCC[C@@H](Cn1cnc2c(O)nc(N)nc21)OCP(=O)(O)O | > 500 | – | 300 | 300 | Not Active | – | – | – | IC50 (Human betaherpesvirus 5 [12]): Not Active; IC50 [7]: Not Active
C=C[C@H](Cn1cnc2c(O)nc(N)nc21)OCP(=O)(O)O | > 1000 | – | – | – | – | >77 | > 1590 | – | IC50 (Human betaherpesvirus 5 [13]): Not Active; IC50 [15]: 13 µM; CC50 [6]: > 300 µM
CC[C@@H](Cn1cnc2c(O)nc(N)nc21)OCP(=O)(O)O | > 500 | – | 300 | 300 | Not Active | >2 | – | – | IC50 (Human betaherpesvirus 5 [12]): Not Active; IC50 [15]: 252 µM
CC[C@H](Cn1cnc2c(O)nc(N)nc21)OCP(=O)(O)O | 1000 | – | – | – | – | 19 | – | – | IC50 [15]: 54 µM; CC50 [16]: > 300 µM; IC50 (Human betaherpesvirus 5 [4]): Not Active; IC50 (Human alphaherpesvirus 2 [5]): Not Active; CC50 [6]: > 300 µM
C[C@@H](Cn1cnc2c(O)nc(N)nc21)OCP(=O)(O)O | – | 16 | > 330 | > 330 | – | 25 | 12 | 12 | IC50 (Human alphaherpesvirus 2 [18]): 43 µM
C=C[C@@H](Cn1cnc2c(O)nc(N)nc21)OCP(=O)(O)O | > 1000 | – | > 300 | 300 | Not Active | >20 | > 1590 | – | IC50 (Human betaherpesvirus 5 [12]): Not Active; IC50 [15]: 49 µM
Nc1nc(O)c2ncn(C[C@H](CCF)OCP(=O)(O)O)c2n1 | > 500 | – | 300 | 300 | Not Active | – | – | – | IC50 (Human betaherpesvirus 5 [12]): Not Active; IC50 [7]: Not Active
Nc1nc(O)c2ncn(C[C@@H](CCO)OCP(=O)(O)O)c2n1 | > 450 | – | – | 300 | Not Active | – | – | – | IC50 [7]: Not Active
C[C@H](Cn1cnc2c(O)nc(N)nc21)OCP(=O)(O)O | > 500 | 16 | > 330 | > 330 | – | >500 | 180 | 1 | IC50 (Human alphaherpesvirus 2 [18]): 82 µM
Nc1nc(O)c2ncn(C[C@@H](OCP(=O)(O)O)C3CC3)c2n1 | 91 | – | – | 300 | Not Active | – | – | – | IC50 [3]: Not Active
Nc1nc(O)c2ncn(CC(CF)OCP(=O)(O)O)c2n1 (single isomer, unassigned; form 1) | > 500 | 136 | > 310 | > 310 | – | > 63 | 427 | 8 | –
Nc1nc2c(ncn2CC(CO)OCP(=O)(O)O)c(=O)[nH]1 (single isomer, unassigned; form 1) | > 500 | 1.6 | > 310 | > 310 | – | > 1 | – | 500 | IC50 (Human alphaherpesvirus 2 [19]): 97 µM
Nc1nc(O)c2ncn(CC(CCl)OCP(=O)(O)O)c2n1 (single isomer, unassigned; form 1) | > 500 | 51 | > 300 | > 300 | Not Active | > 11 | 870 | 45 | –
[N-]=[N+]=NCC(Cn1cnc2c(O)nc(N)nc21)OCP(=O)(O)O (single isomer, unassigned; form 1) | > 1000 | 33 | > 300 | > 300 | Not Active | > 200 | > 1400 | – | IC50 [15]: 5 µM
[N-]=[N+]=NCC(Cn1cnc2c(O)nc(N)nc21)OCP(=O)(O)O (single isomer, unassigned; form 2) | > 1000 | 15 | > 300 | > 300 | Not Active | > 20 | 134 | – | IC50 [15]: 51 µM
Nc1nc(O)c2ncn(CC(CCl)OCP(=O)(O)O)c2n1 (single isomer, unassigned; form 2) | > 500 | 112 | 300 | 300 | Not Active | > 10 | > 1500 | 50 | –
Nc1nc(O)c2ncn(CC(CO)OCP(=O)(O)O)c2n1 (single isomer, unassigned; form 2) | – | 0.8 | > 310 | > 310 | – | < 1 | – | > 500 | IC50 (Human alphaherpesvirus 2 [18]): 99 µM
Nc1nc(O)c2ncn(CC(CF)OCP(=O)(O)O)c2n1 (single isomer, unassigned; form 2) | > 500 | 150 | > 310 | > 310 | – | > 71 | 93 | 7 | –
Nc1nc2c(ncn2CCOCP(=O)(O)O)c(=O)[nH]1 [GS-438] | – | 0.09 | 30 | 17 | – | 75 | 0.2 | 0.2 | IC50 (Human alphaherpesvirus 2 [18]): 1.1 µM

Source: ChEMBL document CHEMBL1126801, “Synthesis and antiviral activity of 2'-substituted 9-[2-(phosphonomethoxy)ethyl]guanine analogues” (J Med Chem, 1993)
